Measured values: ChEMBL document CHEMBL1641377, “Discovery of novel, potent, selective, and orally active human glucagon receptor antagonists containing a pyrazole core” (Bioorg Med Chem Lett, 2011)
The source made the active and inactive calls. No cut-off for these calls is given here.

How the values were obtained:
[1] = Drug level in blood of transgenic mouse expressing human GCGR at 30 mg/kg, po after 45 mins; assay type: ADME, organism-based; design: dose 30 mg/kg, route oral; conditions: read-out: Drug uptake
Outline: (§1)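 Blood drug concentration sampled in hGCGR transgenic mice during the oral glucagon-challenge pharmacodynamic assay at 45 and 120 min post dose, 10 and 30 mpk groups, n = 3 per group.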

Rhesus monkey = experiment: Antidiabetic activity in rhesus monkey assessed as inhibition of glucagon-induced blood glucose excursion at 1 to 10 mg/kg, po administered 4 hrs before glucagon challenge measured after 4 hrs; assay type: functional, organism-based; conditions: Macaca mulatta
Outline: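 Overnight-fasted rhesus monkeys dosed with vehicle or compound 4 h before challenge; glucagon 15 µg/kg im at time zero, plasma glucose monitored every 10 min and expressed as change from time zero per group.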

[2] = target: T1, Nuclear receptor subfamily 1 group I member 2 (Homo sapiens, UniProt O75469); experiment: Activity at human PXR
T1 sequence (O75469 whole entry): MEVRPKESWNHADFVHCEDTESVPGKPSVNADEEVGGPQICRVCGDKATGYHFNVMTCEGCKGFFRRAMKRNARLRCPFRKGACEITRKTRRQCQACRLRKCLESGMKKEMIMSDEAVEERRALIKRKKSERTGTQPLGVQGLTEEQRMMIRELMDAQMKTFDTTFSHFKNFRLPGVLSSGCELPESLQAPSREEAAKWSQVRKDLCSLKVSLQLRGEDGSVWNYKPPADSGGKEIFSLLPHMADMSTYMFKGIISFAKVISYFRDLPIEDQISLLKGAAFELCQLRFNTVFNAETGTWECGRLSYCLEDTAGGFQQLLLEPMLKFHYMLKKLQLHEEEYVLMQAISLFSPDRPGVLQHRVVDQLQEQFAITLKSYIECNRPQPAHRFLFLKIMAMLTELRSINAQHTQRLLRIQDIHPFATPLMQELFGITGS

[3] = Plasma concentration in rhesus monkey at 10 mg/kg, po after 4 hrs; assay type: ADME, organism-based, Macaca mulatta; design: dose 10 mg/kg, route oral
Outline: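 Overnight-fasted rhesus monkeys received the oral dose 4 h before the glucagon challenge (15 µg/kg im, time zero). Plasma drug level was sampled at the time of the challenge (t = 0, n = 4). Plasma glucose was then followed every 10 min and expressed as the change from time zero.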

Mus musculus [4] = experiment: Dose normalized AUC in mouse at 2 mg/kg, po; assay type: ADME, organism-based; design: dose 2 mg/kg, route oral; conditions: in vivo
Homo sapiens = species: Homo sapiens; experiment: Binding affinity to human sodium channel up to 10 uM
[5] = Cmax in rhesus monkey at 2 mg/kg, po; assay type: ADME, organism-based, Macaca mulatta; design: dose 2 mg/kg, route oral; conditions: in vivo
[6] = Cmax in mouse at 2 mg/kg, po; assay type: ADME, organism-based; design: dose 2 mg/kg, route oral; conditions: in vivo
[7] = Bioavailability in rat at 1 mg/kg, iv and 2 mg/kg, po; assay type: ADME, organism-based; conditions: in vivo
[8] = Bioavailability in rhesus monkey at 0.5 mg/kg, iv and 2 mg/kg, po; assay type: ADME, organism-based, Macaca mulatta; conditions: in vivo
Mus musculus [9] = experiment: In vivo occupancy of human GCGR transfected in mouse at 10 mg/kg after 1 hr; assay type: functional
Outline: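 In vivo receptor occupancy measured in hGCGR transgenic mice after oral dosing, at 1 h post-dose (30 and 10 mpk) and in a separate experiment at 1, 3 and 8 h after 10 mpk.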

[10] = Blood clearance in mouse at 1 mg/kg, iv and 2 mg/kg, po; assay type: ADME, organism-based
[11] = Drug level in blood of transgenic mouse expressing human GCGR at 10 mg/kg, po after 45 mins; assay type: ADME, organism-based; design: dose 10 mg/kg, route oral; conditions: read-out: Drug uptake; outline: as §1
[12] = Volume of distribution at steady state in dog at 0.5 mg/kg, iv and 2 mg/kg, po; assay type: ADME, organism-based, Canis lupus familiaris; conditions: in vivo, read-out: Vdss
[13] = Half life in mouse at 1 mg/kg, iv and 2 mg/kg, po; assay type: ADME, organism-based; conditions: in vivo
[14] = target: T2, Gastric inhibitory polypeptide receptor (Homo sapiens, UniProt P48546); experiment: Antagonist activity at human GIPR expressed in CHO cells assessed as inhibition of glucagon-induced cAMP accumulation; assay type: functional, cell-based
T2 sequence (P48546 whole entry): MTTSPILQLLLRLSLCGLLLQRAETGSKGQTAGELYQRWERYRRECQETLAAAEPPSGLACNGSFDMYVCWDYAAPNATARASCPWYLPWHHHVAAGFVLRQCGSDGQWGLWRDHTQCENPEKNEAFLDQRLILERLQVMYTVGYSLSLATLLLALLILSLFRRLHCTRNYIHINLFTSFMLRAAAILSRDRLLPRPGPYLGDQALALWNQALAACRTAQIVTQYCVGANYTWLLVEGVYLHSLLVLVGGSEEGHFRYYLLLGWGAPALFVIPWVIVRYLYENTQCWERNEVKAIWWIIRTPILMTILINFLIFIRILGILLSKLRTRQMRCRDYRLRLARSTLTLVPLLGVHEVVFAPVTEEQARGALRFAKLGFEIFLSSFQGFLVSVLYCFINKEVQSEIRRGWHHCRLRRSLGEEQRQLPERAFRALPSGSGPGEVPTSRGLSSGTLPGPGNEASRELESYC

Glucagon receptor = Glucagon receptor (Homo sapiens, UniProt P47871); experiment: Displacement of [125I]glucagon from human GCGR expressed in CHO cells; assay type: cell-based
Sequence of Glucagon receptor (P47871 whole entry): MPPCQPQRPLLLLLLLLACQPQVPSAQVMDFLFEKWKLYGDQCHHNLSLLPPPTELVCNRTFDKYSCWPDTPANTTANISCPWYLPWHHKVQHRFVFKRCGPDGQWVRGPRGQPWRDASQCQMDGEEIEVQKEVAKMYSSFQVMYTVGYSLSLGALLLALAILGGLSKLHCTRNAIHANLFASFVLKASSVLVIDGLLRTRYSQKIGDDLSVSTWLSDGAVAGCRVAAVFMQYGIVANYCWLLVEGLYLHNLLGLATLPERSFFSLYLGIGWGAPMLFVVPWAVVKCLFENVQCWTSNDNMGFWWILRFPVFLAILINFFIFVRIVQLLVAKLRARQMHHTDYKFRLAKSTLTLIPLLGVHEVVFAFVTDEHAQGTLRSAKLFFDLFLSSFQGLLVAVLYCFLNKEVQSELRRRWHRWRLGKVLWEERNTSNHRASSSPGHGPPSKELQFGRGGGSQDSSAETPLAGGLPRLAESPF
Outline: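 Binding inhibition of 125I-glucagon to human GCGR expressed in CHO cell membranes; IC50 reported, n given where replicated.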

[15] = Half life in rhesus monkey at 0.5 mg/kg, iv and 2 mg/kg, po; assay type: ADME, organism-based, Macaca mulatta; conditions: in vivo
Mus musculus [16] = experiment: Antidiabetic activity in transgenic mouse expressing human GCGR assessed as inhibition of glucagon-induced blood glucose excursion at 30 mg/kg, po administered 3 hrs before glucagon challenge measured after 48 mins; assay type: functional, organism-based; design: dose 30 mg/kg
Outline: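 hGCGR transgenic mice (only functional receptor is human GCGR), 9 per group, given compound orally, then glucagon 15 µg/kg IP 60 min later (one arm dosed 30 mpk three hours before challenge); blood glucose monitored at 12, 24, 36 and 48 min after glucagon.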

Mus musculus [17] = experiment: Antihyperglycemic activity in streptozotocin-induced diabetes mouse model assessed as decrease in blood glucose AUC level at 10 mg/kg, po after 4 weeks; assay type: functional; conditions: 672 h
Outline: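 Diabetic model: hGCGR transgenic mice on high-fat diet for eight weeks, streptozotocin-treated during the last four weeks; single oral dose, blood glucose AUC over 2–6 h measured.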

[18] = Plasma concentration in dog at 1 to 10 mg/kg, iv after 30 mins; assay type: ADME, organism-based, Canis lupus familiaris; design: dose 1-10 mg/kg, route intravenous
[19] = Cmax in dog at 2 mg/kg, po; assay type: ADME, organism-based, Canis lupus familiaris; design: dose 2 mg/kg, route oral; conditions: in vivo
Oryctolagus cuniculus = species: Oryctolagus cuniculus; experiment: Binding affinity to DLZ-sensitive rabbit calcium channel up to 10 uM
Cytochrome P450 3A4 = Cytochrome P450 3A4 (Homo sapiens, UniProt P08684); experiment: Inhibition of CYP3A4; assay type: ADME
Sequence of Cytochrome P450 3A4 (P08684 whole entry): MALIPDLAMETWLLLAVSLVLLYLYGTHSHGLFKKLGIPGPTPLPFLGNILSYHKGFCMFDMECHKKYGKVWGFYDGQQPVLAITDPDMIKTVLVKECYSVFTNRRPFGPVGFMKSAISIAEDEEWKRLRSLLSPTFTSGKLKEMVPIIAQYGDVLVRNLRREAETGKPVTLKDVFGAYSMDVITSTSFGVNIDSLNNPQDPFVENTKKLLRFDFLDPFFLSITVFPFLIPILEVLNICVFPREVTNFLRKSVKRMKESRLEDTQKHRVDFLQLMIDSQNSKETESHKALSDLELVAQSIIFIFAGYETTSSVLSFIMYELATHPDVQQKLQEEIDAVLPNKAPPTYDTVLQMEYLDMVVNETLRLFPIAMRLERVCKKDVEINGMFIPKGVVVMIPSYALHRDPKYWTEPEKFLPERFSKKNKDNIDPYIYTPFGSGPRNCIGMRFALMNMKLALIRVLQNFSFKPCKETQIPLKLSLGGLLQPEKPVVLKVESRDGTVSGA

[20] = Drug level in blood of transgenic mouse expressing human GCGR at 30 mg/kg, po after 120 mins; assay type: ADME, organism-based; design: dose 30 mg/kg, route oral; conditions: read-out: Drug uptake; outline: as §1

O=C(O)CCNC(=O)c1ccc(Cn2nc(-c3cc(Cl)cc(Cl)c3)cc2-c2ccc(OC(F)(F)F)cc2)cc1
concentration at 0.75 h [1]: 10.3 µM | inhibition (Rhesus monkey): Active | EC50 [2]: > 25 µM | concentration at 4 h [3]: 8.8 µM | AUC (Mus musculus [4]): 0.73 µM·kg·h/mg | Activity (Homo sapiens): inactive | Cmax [5]: 4.2 µM | Cmax [6]: 0.23 µM | bioavailability [7]: 57% | bioavailability [8]: 68% | Activity (Mus musculus [9]): 64% | clearance [10]: 6.1 mL/min/kg | concentration at 0.75 h [11]: 3.55 µM | Vd [12]: 0.14 L/kg | half-life [13]: 2.3 h | IC50 [14]: 7.5 µM | IC50 (Glucagon receptor): 0.084 µM | half-life [15]: 10 h | inhibition (Mus musculus [16]): Active | inhibition in vivo at 10 mg/kg (Mus musculus [17]): 27% | concentration at 0.5 h [18]: 96 µM | Cmax [19]: 7.7 µM | Activity (Oryctolagus cuniculus): inactive | IC50 (Cytochrome P450 3A4): 39 µM | concentration at 2 h [20]: 14.2 µM
